Experimental data taken from ChEMBL document CHEMBL3808372, “Identification of quinones as novel PIM1 kinase inhibitors” (Bioorg Med Chem Lett, 2016).

Experiments:
[1] = target: Serine/threonine-protein kinase PLK3 (Homo sapiens) (UniProt Q9H4B4); test: Inhibition of human PLK3 (42 to 334 amino acid residues) assessed as enzyme activity at 10 uM by KINOMEScan assay; set-up: scale not given: the % may be the effect or the level left
Outline: (§1)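 Single-concentration competition binding screen (KINOMEscan) across a 100-kinase panel at 10 μM. Primary binding read-out is reported as % of control: (test signal − positive-control signal)/(negative-control signal − positive-control signal) × 100. Lower values indicate stronger binding.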

[2] = target: Bone morphogenetic protein receptor type-2 (Homo sapiens) (UniProt Q13873); test: Inhibition of human BMPR2 (179 to 526 amino acid residues) assessed as enzyme activity at 10 uM by KINOMEScan assay; set-up: scale not given: the % may be the effect or the level left
Outline: (§2)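 Competition binding screen on a 100-kinase KINOMEscan panel, compound tested at a single 10 μM concentration. Primary binding read-out expressed as % Ctrl = (test compound signal − positive control signal)/(negative control signal − positive control signal) × 100, with lower values meaning stronger binding.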

[3] = test system: Mast/stem cell growth factor receptor Kit (Homo sapiens), P10721 [V559D,T670I]; test: Inhibition of human KIT V559D/T670I mutant (545 to 952 amino acid residues) expressed in bacterial system assessed as enzyme activity at 10 uM by KINOMEScan assay; set-up: scale not given: the % may be the effect or the level left
Outline: (§3)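 Commercial KINOMEscan binding panel of 100 kinases, test compound at 10 μM. Results are primary-screen binding interactions expressed as % Ctrl = (test compound signal − positive control signal)/(negative control signal − positive control signal) × 100. Lower % Ctrl means stronger binding.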

[4] = target: Mitogen-activated protein kinase kinase kinase 9 (Homo sapiens) (UniProt P80192); test: Inhibition of human MLK1 (88 to 426 amino acid residues) expressed in bacterial system assessed as enzyme activity at 10 uM by KINOMEScan assay; set-up: scale not given: the % may be the effect or the level left; outline: as §2
Sequence of Mitogen-activated protein kinase kinase kinase 9 (Homo sapiens) (P80192 whole entry, looked up, the tested form may be a part): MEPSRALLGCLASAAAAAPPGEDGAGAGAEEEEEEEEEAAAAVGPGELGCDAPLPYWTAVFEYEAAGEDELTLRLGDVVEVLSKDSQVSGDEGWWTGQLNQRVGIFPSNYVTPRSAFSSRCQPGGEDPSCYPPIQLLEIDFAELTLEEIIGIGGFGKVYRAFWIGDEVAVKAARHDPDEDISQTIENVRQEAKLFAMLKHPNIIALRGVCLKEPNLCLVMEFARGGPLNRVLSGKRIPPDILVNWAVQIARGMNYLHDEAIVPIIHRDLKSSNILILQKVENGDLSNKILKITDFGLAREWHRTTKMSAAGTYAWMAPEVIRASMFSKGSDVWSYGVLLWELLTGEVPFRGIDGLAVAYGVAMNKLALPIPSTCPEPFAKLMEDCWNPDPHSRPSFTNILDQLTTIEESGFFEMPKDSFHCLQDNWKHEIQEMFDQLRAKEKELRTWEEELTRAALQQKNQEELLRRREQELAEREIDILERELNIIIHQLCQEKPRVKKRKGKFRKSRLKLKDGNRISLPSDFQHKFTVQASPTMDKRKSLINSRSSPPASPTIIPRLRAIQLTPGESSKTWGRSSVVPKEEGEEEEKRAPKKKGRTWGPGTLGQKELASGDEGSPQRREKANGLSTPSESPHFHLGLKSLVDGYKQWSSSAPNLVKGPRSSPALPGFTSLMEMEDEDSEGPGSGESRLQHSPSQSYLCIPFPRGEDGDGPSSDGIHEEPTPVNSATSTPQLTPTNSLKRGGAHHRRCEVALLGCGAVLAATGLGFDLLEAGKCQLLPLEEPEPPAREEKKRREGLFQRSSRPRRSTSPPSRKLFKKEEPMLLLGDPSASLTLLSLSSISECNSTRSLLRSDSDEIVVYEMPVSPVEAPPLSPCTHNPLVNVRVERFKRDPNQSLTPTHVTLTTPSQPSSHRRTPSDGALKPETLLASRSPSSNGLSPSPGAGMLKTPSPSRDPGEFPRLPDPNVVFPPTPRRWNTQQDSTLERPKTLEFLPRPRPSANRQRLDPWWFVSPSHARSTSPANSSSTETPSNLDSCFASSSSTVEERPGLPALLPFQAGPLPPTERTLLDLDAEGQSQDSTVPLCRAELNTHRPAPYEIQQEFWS

[5] = target: Aurora kinase A (Homo sapiens) (UniProt O14965); test: Inhibition of human AURKA (122 to 401 amino acid residues) assessed as enzyme activity at 10 uM by KINOMEScan assay; set-up: scale not given: the % may be the effect or the level left; outline: as §2
[6] = target: Cyclin-dependent kinase 16 (Homo sapiens) (UniProt Q00536); test: Inhibition of human PCTK1 (160 to 474 amino acid residues) assessed as enzyme activity at 10 uM by KINOMEScan assay; set-up: scale not given: the % may be the effect or the level left; outline: as §3
[7] = target: Angiopoietin-1 receptor (Homo sapiens) (UniProt Q02763); test: Inhibition of human TIE2 (804 to 1112 amino acid residues) expressed in bacterial system assessed as enzyme activity at 10 uM by KINOMEScan assay; set-up: scale not given: the % may be the effect or the level left; outline: as §1
[8] = target: Tyrosine-protein kinase ABL1 (Homo sapiens) (UniProt P00519); test: Inhibition of human ABL1 kinase phosphorylation (229 to 512 amino acid residues) assessed as enzyme activity at 10 uM by KINOMEScan assay; set-up: scale not given: the % may be the effect or the level left; outline: as §2
[9] = target: Platelet-derived growth factor receptor beta (Homo sapiens) (UniProt P09619); test: Inhibition of human PDGFRB (582 to 1009 amino acid residues) expressed in bacterial system assessed as enzyme activity at 10 uM by KINOMEScan assay; set-up: scale not given: the % may be the effect or the level left; outline: as §3
[10] = target: Mast/stem cell growth factor receptor Kit (Homo sapiens) (UniProt P10721); test: Inhibition of human KIT (571 to 952 amino acid residues) expressed in bacterial system assessed as enzyme activity at 10 uM by KINOMEScan assay; set-up: scale not given: the % may be the effect or the level left; outline: as §3
[11] = target: RAC-alpha serine/threonine-protein kinase (Homo sapiens) (UniProt P31749); test: Inhibition of human Akt1 expressed in bacterial system assessed as enzyme activity at 10 uM by KINOMEScan assay; set-up: scale not given: the % may be the effect or the level left; outline: as §3
[12] = target: Serine/threonine-protein kinase Chk1 (Homo sapiens) (UniProt O14757); test: Inhibition of human CHEK1 (1 to 289 amino acid residues) assessed as enzyme activity at 10 uM by KINOMEScan assay expressed in bacterial system assessed as enzyme activity at 10 uM by KINOMEScan assay; set-up: scale not given: the % may be the effect or the level left; outline: as §2
[13] = target: SRSF protein kinase 3 (Homo sapiens) (UniProt Q9UPE1); test: Inhibition of human SRPK3 (41 to 567 amino acid residues) expressed in bacterial system assessed as enzyme activity at 10 uM by KINOMEScan assay; set-up: scale not given: the % may be the effect or the level left; outline: as §1
[14] = target: ALK tyrosine kinase receptor (Homo sapiens) (UniProt Q9UM73); test: Inhibition of human ALK (1088 to 1409 amino acid residues) assessed as enzyme activity at 10 uM by KINOMEScan assay; set-up: scale not given: the % may be the effect or the level left; outline: as §3
[15] = target: Tyrosine-protein kinase receptor UFO (Homo sapiens) (UniProt P30530); test: Inhibition of human AXL (497 to 821 amino acid residues) assessed as enzyme activity at 10 uM by KINOMEScan assay expressed in bacterial system assessed as enzyme activity at 10 uM by KINOMEScan assay; set-up: scale not given: the % may be the effect or the level left
Outline: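 Commercial KINOMEscan binding screen across a 100-kinase panel, test compound at 10 μM. Primary-screen binding interactions reported as % Ctrl = (test compound signal − positive control signal)/(negative control signal − positive control signal) × 100. Lower values indicate stronger hits.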

[16] = target: Tyrosine-protein kinase ZAP-70 (Homo sapiens) (UniProt P43403); test: Inhibition of human ZAP70 (20 to 299 amino acid residues) assessed as enzyme activity at 10 uM by KINOMEScan assay; set-up: scale not given: the % may be the effect or the level left; outline: as §3
Sequence of Tyrosine-protein kinase ZAP-70 (Homo sapiens) (P43403 whole entry, the tested form may be a part): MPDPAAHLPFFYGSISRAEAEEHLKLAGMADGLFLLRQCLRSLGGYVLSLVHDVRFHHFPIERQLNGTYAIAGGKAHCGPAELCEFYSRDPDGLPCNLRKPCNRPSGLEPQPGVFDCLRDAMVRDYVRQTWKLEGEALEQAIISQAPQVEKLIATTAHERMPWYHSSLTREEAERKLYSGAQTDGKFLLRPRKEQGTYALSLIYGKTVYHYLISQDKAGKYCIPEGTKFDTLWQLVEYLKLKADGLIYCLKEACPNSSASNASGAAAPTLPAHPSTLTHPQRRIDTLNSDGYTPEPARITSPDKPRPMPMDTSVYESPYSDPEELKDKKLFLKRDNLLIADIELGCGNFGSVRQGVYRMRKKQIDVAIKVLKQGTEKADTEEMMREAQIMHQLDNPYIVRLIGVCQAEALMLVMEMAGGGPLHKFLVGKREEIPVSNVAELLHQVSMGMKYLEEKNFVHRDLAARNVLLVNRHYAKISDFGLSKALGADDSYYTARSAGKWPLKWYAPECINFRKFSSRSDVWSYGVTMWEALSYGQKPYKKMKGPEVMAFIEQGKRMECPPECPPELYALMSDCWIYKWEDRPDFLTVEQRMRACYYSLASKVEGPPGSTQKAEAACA

[17] = target: 3-phosphoinositide-dependent protein kinase 1 (Homo sapiens) (UniProt O15530); test: Inhibition of full length human PDPK1 expressed in bacterial system assessed as enzyme activity at 10 uM by KINOMEScan assay; set-up: scale not given: the % may be the effect or the level left; outline: as §2
Sequence of 3-phosphoinositide-dependent protein kinase 1 (Homo sapiens) (O15530 whole entry): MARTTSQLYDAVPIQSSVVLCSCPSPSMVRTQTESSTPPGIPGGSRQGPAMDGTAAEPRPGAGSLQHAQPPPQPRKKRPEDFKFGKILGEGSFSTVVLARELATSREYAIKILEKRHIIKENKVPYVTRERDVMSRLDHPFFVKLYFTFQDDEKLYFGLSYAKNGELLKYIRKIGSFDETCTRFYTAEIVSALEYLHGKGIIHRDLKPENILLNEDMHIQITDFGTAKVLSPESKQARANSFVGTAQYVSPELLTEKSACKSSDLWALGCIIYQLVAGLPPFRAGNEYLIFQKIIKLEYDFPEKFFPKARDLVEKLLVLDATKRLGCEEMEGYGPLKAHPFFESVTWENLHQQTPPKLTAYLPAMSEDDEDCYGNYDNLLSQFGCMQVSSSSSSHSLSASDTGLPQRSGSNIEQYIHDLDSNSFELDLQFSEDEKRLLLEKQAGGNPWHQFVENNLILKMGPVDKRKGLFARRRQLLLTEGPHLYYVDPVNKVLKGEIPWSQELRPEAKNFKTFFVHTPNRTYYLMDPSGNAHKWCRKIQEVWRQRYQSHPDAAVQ

[18] = target: Dual specificity mitogen-activated protein kinase kinase 2 (Homo sapiens) (UniProt P36507); test: Inhibition of full length human MEK2 assessed as enzyme activity at 10 uM by KINOMEScan assay; set-up: scale not given: the % may be the effect or the level left; outline: as §2
[19] = target: Serine/threonine-protein kinase pim-2 (Homo sapiens) (UniProt Q9P1W9); test: Inhibition of PIM2 (unknown origin)
Sequence of Serine/threonine-protein kinase pim-2 (Homo sapiens) (Q9P1W9 whole entry, looked up): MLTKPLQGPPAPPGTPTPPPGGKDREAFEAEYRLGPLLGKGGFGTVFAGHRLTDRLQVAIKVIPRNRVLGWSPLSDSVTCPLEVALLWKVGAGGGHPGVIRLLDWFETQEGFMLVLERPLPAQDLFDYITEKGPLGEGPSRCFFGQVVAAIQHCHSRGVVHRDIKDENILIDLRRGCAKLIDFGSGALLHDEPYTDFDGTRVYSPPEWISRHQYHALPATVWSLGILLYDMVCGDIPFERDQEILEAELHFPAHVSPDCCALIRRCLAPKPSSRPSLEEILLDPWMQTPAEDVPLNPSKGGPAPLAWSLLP

[20] = target: Mitogen-activated protein kinase 14 (Homo sapiens) (UniProt Q16539); test: Inhibition of full length human p38-alpha expressed in bacterial system assessed as enzyme activity at 10 uM by KINOMEScan assay; set-up: scale not given: the % may be the effect or the level left; outline: as §3
Sequence of Mitogen-activated protein kinase 14 (Homo sapiens) (Q16539 whole entry, the tested form may be a part): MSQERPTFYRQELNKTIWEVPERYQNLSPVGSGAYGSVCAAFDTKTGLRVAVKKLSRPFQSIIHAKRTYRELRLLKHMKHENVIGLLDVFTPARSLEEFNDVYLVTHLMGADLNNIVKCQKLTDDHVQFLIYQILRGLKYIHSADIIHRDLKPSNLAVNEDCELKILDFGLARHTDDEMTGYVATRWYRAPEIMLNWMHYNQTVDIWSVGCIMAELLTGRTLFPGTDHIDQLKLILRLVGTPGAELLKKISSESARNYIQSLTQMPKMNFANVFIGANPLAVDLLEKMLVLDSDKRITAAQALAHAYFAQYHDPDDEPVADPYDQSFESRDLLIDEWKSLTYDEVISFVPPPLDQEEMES

[21] = target: Hepatocyte growth factor receptor (Homo sapiens) (UniProt P08581); test: Inhibition of human MET (1010 to 1367 amino acid residues) expressed in bacterial system assessed as enzyme activity at 10 uM by KINOMEScan assay; set-up: scale not given: the % may be the effect or the level left; outline: as §3
[22] = target: Ephrin type-A receptor 2 (Homo sapiens) (UniProt P29317); test: Inhibition of human EPHA2 (593 to 891 amino acid residues) assessed as enzyme activity at 10 uM by KINOMEScan assay expressed in bacterial system assessed as enzyme activity at 10 uM by KINOMEScan assay; set-up: scale not given: the % may be the effect or the level left; outline: as §3
Sequence of Ephrin type-A receptor 2 (Homo sapiens) (P29317 whole entry, the tested form may be a part): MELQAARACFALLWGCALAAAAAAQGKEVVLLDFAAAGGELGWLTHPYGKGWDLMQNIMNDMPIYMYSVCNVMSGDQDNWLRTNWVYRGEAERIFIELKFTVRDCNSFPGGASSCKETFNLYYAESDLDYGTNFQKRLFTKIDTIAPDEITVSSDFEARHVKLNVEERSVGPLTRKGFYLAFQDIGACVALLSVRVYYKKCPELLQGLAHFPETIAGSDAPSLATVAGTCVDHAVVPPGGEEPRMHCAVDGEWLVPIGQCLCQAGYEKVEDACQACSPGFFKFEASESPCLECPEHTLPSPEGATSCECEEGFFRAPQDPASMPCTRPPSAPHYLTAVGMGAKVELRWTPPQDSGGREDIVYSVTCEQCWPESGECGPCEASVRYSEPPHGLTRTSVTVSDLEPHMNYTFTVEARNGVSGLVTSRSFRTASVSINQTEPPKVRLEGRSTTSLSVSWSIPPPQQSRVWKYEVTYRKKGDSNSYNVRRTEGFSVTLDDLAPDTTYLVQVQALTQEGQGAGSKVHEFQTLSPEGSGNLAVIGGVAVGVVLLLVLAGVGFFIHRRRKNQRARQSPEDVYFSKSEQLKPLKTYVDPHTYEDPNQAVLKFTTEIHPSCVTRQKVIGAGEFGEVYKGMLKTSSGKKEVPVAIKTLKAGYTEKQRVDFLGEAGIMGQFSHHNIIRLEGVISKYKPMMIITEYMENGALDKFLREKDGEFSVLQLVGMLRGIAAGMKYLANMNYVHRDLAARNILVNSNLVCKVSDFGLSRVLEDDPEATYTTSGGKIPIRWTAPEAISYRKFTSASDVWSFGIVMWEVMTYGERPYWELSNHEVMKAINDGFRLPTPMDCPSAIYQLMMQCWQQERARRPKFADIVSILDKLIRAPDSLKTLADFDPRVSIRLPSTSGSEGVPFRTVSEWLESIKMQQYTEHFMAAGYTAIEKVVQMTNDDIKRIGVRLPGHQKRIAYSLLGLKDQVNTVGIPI

[23] = target: Serine/threonine-protein kinase STK11 (Homo sapiens) (UniProt Q15831); test: Inhibition of full length human LKB1 expressed in bacterial system assessed as enzyme activity at 10 uM by KINOMEScan assay; set-up: scale not given: the % may be the effect or the level left; outline: as §3
Sequence of Serine/threonine-protein kinase STK11 (Homo sapiens) (Q15831 whole entry, the tested form may be a part): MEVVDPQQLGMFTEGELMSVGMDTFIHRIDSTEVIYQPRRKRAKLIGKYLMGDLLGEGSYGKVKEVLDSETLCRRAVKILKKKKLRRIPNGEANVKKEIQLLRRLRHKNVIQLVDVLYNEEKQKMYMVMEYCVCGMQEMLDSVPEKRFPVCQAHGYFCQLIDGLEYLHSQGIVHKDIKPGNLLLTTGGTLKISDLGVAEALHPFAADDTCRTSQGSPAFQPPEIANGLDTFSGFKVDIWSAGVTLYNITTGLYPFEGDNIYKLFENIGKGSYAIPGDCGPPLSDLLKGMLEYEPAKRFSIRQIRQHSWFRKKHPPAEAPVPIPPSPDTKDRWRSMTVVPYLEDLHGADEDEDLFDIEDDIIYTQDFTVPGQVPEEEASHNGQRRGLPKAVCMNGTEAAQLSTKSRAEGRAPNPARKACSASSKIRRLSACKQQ

[24] = target: Proto-oncogene tyrosine-protein kinase Src (Homo sapiens) (UniProt P12931); test: Inhibition of human SRC (240 to 536 amino acid residues) expressed in bacterial system assessed as enzyme activity at 10 uM by KINOMEScan assay; set-up: scale not given: the % may be the effect or the level left; outline: as §1

Sequence of Serine/threonine-protein kinase PLK3 (Homo sapiens) (Q9H4B4 whole entry, looked up, the tested form may be a part): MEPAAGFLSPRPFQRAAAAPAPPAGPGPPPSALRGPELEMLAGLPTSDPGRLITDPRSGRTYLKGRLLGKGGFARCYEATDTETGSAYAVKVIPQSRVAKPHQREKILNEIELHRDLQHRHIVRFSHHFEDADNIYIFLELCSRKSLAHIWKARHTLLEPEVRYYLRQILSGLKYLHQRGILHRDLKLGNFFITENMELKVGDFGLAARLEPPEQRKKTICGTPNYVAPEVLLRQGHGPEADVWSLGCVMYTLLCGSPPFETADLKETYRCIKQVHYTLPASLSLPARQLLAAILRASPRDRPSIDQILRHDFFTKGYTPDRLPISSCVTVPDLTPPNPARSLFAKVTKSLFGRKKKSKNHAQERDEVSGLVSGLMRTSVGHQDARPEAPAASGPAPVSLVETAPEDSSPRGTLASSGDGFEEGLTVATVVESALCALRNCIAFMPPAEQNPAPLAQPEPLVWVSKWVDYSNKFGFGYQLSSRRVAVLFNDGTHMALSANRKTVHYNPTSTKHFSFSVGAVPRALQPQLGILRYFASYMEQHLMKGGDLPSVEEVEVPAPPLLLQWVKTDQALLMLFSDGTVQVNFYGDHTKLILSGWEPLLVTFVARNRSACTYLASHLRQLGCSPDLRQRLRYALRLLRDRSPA

O=C1C2=C(C(=O)c3c(O)ccc(O)c31)[C@@H](O)[C@@H](O)[C@@H](O)C2
Activity [1]: 54%
Activity [2]: 60%
Activity [3]: 86%
Activity [4]: 99%
Activity [5]: 87%
Activity [6]: 100%
Activity [7]: 89%
Activity [8]: 88%
Activity [9]: 100%
Activity [10]: 76%
Activity [11]: 100%
Activity [12]: 79%
Activity [13]: 93%
Activity [14]: 100%
Activity [15]: 100%
Activity [16]: 100%
Activity [17]: 87%
Activity [18]: 96%
% of MOE kinase hits [19]: 29%
Activity [20]: 100%
Activity [21]: 100%
Activity [22]: 100%
Activity [23]: 100%
Activity [24]: 91%
